Reference: ChEMBL document CHEMBL3232764, “Influence of the adamantyl moiety on the activity of biphenylacrylohydroxamic acid-based HDAC inhibitors” (Eur J Med Chem, 2014)

Assays:
Histone deacetylase 1 = Histone deacetylase 1 (Homo sapiens, UniProt Q13547); assay: Inhibition of human HDAC1 using fluorogenic tetrapeptide RHKKAc as substrate
Histone deacetylase 8 = molecular target: T1, Histone deacetylase 8 (Homo sapiens, UniProt Q9BY41); assay: Inhibition of human HDAC8 using fluorogenic tetrapeptide RHKKAc as substrate
T1 sequence (Q9BY41 whole entry): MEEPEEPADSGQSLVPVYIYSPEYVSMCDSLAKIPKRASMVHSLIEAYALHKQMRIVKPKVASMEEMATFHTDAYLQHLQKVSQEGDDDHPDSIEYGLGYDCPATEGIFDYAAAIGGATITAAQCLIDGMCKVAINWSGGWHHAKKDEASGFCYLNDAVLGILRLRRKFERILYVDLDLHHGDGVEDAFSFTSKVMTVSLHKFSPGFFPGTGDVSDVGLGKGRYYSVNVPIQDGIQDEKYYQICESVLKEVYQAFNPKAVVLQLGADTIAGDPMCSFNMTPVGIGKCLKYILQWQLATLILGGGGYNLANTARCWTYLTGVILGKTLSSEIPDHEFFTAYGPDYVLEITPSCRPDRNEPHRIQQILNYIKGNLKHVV

[1] = molecular target: T2, Protein deacetylase HDAC6 (Homo sapiens, UniProt Q9UBN7); assay: Inhibition of human HDAC6 using fluorogenic tetrapeptide RHKKAc as substrate
T2 sequence (Q9UBN7 whole entry): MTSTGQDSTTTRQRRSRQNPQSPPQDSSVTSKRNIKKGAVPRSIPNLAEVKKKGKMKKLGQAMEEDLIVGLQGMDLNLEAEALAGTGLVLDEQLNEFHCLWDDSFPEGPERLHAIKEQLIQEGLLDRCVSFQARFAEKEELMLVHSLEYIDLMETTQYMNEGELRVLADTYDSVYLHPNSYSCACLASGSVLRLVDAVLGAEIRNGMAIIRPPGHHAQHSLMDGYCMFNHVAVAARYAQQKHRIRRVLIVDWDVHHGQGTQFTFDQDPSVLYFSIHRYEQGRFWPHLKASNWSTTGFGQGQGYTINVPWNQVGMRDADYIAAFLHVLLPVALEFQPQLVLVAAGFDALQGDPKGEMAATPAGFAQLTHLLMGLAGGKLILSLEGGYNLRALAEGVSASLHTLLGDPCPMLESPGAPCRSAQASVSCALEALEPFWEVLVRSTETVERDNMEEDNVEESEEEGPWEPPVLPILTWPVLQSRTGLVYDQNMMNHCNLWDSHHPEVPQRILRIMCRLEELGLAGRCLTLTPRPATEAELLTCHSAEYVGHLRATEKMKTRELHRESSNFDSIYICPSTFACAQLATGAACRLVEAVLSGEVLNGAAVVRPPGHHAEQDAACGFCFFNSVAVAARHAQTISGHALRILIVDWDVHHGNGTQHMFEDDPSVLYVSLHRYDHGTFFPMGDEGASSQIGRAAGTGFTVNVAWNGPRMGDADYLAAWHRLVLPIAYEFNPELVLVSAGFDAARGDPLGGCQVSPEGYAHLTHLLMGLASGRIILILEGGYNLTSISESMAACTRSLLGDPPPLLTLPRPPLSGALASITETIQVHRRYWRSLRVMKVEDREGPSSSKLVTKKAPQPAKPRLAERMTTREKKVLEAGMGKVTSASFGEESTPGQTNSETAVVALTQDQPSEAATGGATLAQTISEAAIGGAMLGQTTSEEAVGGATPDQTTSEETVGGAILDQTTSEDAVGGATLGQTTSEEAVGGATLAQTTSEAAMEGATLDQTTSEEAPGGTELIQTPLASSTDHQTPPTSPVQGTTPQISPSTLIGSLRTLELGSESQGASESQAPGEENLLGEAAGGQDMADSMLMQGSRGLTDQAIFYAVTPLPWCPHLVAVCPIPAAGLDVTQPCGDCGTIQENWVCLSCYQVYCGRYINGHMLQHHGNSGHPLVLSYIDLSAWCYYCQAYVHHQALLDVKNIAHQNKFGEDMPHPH

Histone deacetylase 9 = Histone deacetylase 9 (Homo sapiens, UniProt Q9UKV0); assay: Inhibition of human HDAC9 using fluorogenic tetrapeptide RHKKAc as substrate
Sequence of Histone deacetylase 9 (Q9UKV0 whole entry): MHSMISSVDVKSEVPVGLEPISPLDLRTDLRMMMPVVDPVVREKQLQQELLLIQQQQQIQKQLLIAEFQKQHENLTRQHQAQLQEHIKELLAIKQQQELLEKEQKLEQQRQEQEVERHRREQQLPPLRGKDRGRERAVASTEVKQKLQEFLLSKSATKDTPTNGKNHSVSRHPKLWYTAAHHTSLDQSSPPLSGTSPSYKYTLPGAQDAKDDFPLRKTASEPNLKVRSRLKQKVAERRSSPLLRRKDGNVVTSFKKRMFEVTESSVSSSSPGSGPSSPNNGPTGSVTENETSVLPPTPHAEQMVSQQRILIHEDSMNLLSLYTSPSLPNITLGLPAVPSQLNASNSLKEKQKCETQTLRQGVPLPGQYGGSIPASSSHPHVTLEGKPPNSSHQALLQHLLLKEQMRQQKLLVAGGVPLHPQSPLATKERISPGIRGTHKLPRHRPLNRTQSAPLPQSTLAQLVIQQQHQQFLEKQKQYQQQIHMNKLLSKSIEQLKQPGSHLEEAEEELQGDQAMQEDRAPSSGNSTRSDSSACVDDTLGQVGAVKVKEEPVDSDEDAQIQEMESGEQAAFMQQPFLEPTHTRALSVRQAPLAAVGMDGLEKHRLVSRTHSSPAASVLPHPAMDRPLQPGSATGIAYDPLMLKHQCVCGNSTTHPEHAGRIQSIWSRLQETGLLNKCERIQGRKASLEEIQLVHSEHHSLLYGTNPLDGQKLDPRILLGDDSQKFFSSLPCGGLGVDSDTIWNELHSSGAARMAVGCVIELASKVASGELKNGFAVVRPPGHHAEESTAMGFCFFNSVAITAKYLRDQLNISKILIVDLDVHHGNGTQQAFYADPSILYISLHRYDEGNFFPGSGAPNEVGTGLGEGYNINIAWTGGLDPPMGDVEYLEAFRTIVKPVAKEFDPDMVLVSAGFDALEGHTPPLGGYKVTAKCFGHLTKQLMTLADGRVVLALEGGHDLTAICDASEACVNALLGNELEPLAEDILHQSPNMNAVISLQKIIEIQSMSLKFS

HCT-116 = assay: Antiproliferative activity against human HCT116 cells assessed as growth inhibition after 72 hrs; format: functional, cell-based; conditions: HCT-116, 72 h
In short: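 Log-phase cells seeded in duplicate in 6-well plates; drug added 24 h after seeding. Cells harvested 72 h after drug exposure and counted with a cell counter. IC50 = drug concentration giving 50% reduction in cell number versus untreated control.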

Histone deacetylase 4 = Histone deacetylase 4 (Homo sapiens, UniProt P56524); assay: Inhibition of human HDAC4 using fluorogenic tetrapeptide RHKKAc as substrate
Sequence of Histone deacetylase 4 (P56524 whole entry): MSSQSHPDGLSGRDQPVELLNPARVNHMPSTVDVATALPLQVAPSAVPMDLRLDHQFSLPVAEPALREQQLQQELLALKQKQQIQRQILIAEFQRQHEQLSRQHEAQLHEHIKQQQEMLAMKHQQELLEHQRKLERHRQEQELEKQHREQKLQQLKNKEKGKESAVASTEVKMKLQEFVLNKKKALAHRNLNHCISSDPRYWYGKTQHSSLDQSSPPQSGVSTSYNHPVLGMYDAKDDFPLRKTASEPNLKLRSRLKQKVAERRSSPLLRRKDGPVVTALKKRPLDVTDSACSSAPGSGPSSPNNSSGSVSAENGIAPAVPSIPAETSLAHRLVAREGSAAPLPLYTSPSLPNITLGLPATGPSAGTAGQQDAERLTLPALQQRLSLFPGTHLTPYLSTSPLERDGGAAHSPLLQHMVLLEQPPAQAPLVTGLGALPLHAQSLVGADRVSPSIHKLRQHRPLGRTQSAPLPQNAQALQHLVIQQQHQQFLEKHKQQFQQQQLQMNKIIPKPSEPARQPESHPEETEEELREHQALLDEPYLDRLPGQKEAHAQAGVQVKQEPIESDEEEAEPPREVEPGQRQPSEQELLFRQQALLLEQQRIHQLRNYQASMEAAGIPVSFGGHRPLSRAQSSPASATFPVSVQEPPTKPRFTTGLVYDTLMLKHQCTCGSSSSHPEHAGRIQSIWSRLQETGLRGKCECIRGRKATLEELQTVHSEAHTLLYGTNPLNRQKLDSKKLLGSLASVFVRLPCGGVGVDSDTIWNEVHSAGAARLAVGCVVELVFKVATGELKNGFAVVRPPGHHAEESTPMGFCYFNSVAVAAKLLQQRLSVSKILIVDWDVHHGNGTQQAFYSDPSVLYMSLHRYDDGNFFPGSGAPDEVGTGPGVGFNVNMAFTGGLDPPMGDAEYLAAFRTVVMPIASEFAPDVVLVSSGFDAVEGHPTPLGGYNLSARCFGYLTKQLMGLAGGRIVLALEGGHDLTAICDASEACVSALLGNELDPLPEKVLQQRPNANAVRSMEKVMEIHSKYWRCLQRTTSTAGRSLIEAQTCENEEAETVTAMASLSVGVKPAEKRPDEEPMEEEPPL

Histone deacetylase 11 = molecular target: T3, Histone deacetylase 11 (Homo sapiens, UniProt Q96DB2); assay: Inhibition of human HDAC11 using fluorogenic tetrapeptide RHKKAc as substrate
T3 sequence (Q96DB2 whole entry): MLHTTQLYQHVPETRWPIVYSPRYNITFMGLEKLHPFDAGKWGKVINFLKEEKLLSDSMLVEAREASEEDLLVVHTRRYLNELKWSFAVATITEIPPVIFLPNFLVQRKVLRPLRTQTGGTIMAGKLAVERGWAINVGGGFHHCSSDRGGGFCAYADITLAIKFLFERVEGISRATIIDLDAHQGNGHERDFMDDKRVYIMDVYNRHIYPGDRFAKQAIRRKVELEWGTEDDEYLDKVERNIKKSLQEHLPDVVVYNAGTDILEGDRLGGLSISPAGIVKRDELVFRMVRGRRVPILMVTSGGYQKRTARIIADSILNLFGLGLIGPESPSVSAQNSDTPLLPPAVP

IGROV-1 = assay: Induction of apoptosis in human IGROV1 cells at IC80 after 72 hrs by TUNEL and flow cytometry analysis (reference value: 4%); format: functional
Histone deacetylase 5 = Histone deacetylase 5 (Homo sapiens, UniProt Q9UQL6); assay: Inhibition of human HDAC5 using fluorogenic tetrapeptide RHKKAc as substrate
Sequence of Histone deacetylase 5 (Q9UQL6 whole entry): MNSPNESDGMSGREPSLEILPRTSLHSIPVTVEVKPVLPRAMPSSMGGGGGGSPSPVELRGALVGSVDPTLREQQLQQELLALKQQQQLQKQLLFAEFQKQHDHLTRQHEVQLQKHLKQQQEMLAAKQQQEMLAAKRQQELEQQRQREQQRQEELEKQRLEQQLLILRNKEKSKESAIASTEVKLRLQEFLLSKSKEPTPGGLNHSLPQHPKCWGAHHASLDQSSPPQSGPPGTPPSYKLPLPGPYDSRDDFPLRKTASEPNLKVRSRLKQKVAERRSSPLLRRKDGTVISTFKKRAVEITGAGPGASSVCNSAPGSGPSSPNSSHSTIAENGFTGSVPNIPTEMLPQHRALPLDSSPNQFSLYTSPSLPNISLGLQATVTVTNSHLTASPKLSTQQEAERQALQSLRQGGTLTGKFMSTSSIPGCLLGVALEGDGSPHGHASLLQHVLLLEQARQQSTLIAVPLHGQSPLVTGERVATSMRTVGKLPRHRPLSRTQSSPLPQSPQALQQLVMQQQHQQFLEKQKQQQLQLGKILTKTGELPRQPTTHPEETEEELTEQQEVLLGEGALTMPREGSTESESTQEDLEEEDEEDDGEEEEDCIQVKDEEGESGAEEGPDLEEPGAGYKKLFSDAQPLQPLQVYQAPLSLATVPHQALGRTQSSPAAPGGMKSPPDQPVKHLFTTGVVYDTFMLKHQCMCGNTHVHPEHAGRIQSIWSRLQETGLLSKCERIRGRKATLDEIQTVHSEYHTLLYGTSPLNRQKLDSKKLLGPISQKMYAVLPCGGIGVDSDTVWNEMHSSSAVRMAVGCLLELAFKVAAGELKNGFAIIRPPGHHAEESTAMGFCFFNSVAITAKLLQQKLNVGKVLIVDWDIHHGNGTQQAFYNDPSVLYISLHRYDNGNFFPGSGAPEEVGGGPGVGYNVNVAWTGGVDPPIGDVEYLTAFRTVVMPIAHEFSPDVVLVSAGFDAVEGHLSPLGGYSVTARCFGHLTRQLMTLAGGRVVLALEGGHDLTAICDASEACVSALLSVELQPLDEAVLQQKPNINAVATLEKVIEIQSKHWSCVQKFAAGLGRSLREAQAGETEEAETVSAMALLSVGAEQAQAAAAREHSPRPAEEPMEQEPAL

Histone deacetylase 3 = Histone deacetylase 3 (Homo sapiens, UniProt O15379)
Sequence of Histone deacetylase 3 (O15379 whole entry): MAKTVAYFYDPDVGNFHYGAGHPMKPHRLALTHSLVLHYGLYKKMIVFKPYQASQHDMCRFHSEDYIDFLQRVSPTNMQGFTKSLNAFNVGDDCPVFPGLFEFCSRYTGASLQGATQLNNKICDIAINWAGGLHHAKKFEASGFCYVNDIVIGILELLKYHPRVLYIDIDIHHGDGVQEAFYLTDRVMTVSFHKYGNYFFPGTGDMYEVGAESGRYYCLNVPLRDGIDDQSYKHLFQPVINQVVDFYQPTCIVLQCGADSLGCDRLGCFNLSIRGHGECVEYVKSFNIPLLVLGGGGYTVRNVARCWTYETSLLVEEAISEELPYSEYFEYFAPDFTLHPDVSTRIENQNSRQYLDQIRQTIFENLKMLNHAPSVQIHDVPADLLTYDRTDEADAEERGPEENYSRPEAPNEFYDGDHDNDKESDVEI

Sequence of Histone deacetylase 1 (Q13547 whole entry): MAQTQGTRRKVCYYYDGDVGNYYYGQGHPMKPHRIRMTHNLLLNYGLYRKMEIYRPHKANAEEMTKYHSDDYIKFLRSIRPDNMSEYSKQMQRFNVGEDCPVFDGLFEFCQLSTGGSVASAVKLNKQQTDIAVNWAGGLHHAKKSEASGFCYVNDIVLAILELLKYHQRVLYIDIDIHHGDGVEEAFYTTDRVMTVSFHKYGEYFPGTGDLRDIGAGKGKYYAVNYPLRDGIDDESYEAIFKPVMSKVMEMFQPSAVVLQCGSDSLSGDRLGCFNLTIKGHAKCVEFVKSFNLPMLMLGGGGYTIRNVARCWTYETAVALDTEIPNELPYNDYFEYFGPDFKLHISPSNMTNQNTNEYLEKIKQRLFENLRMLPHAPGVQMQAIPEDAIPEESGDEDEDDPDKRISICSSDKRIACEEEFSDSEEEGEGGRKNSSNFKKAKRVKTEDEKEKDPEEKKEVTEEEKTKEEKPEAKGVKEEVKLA

SMILES: COc1ccc(-c2ccc(/C=C/C=C/C(=O)NO)cc2)cc1
- IC50 (Histone deacetylase 1): > 100 µM
- IC50 (Histone deacetylase 8): 1.56 µM
- IC50 [1]: 3.26 µM
- IC50 (Histone deacetylase 9): > 100 µM
- IC50 (HCT-116): 2.4 µM
- IC50 (Histone deacetylase 4): > 100 µM
- IC50 (Histone deacetylase 11): > 100 µM
- Activity (IGROV-1): 91%
- IC50 (Histone deacetylase 5): > 100 µM
- IC50 (Histone deacetylase 3): > 100 µM

SMILES: COc1ccc(-c2ccc(/C=C/C=C/C(=O)NO)cc2)cc1C12CC3CC(CC(C3)C1)C2
- IC50 (Histone deacetylase 1): 60.1 µM
- IC50 (Histone deacetylase 8): 30.6 µM
- IC50 [1]: 16.7 µM
- IC50 (Histone deacetylase 9): > 100 µM
- IC50 (HCT-116): 1.8 µM
- IC50 (Histone deacetylase 4): > 100 µM
- IC50 (Histone deacetylase 11): 38.1 µM
- Activity (IGROV-1): 52%
- IC50 (Histone deacetylase 5): > 100 µM
- IC50 (Histone deacetylase 3): > 100 µM
